This is a sample that favours compounds with a hit; in the whole collection about 3.5% have one here.
RGS4 block: inhibitors of human RGS4. P49798. HEK293 M3R/RGS4 inducible, Fluo-4 calcium flux; hits give high values; triggered by carbachol at its EC20. B-score at 10 µM. 310,000 compounds, 0.45% hits. AID 463165;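 active = B-score, a plate-corrected calcium signal, over three deviations above library mean, with baseline fluorescence within five deviations of library mean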;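 note: RGS4 expression induced by doxycycline in cells with stable M3 receptor; B-score is computed from the integrated fluorescence ratio over baseline after carbachol; higher B-score means a larger calcium signal and so more RGS4 inhibition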
Target sequence (P49798 whole entry, looked up): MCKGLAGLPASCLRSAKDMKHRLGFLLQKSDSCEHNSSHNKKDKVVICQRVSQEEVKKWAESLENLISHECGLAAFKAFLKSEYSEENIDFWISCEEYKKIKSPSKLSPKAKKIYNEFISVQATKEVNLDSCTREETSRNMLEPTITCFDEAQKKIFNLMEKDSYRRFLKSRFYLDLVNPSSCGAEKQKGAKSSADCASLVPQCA
RGS4 act: RGS4 potentiation or activation; B-score at 10 µM; AID 463111; HEK293 M3R/inducible RGS4, carbachol calcium flux Fluo4; hits give low values; 310,000 compounds, 0.92% hits;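 active = B-score of the integrated calcium signal more than 4 SD below the library mean, with starting fluorescence not abnormally high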;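 note: negative B-score means reduced calcium response which marks RGS4 activation or potentiation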
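Material: Inducible-RGS4 HEK293 cells carrying M3 receptor; also added: carbachol at ECmax as muscarinic agonist stimulus; incubation: compound preincubation 20 min at room temperature before agonist; signal: Fluo4-AM (2 µM) calcium-flux fluorescence, kinetic read; measure: integrated calcium ratio converted to B score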
MrgX1 ag: activates human MrgX1 receptor signaling; MrgX1-HEK293 cells, Fluo-4 calcium fluorescence, agonist mode; hits give high values; 310,000 compounds, 0.44% hits; B-score at 10 µM;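 active = calcium response B-score plate-corrected fluorescence ratio at least 3 library SD, with starting fluorescence B-score inside 5 SD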
Target sequence (Q96LB2 whole entry, looked up): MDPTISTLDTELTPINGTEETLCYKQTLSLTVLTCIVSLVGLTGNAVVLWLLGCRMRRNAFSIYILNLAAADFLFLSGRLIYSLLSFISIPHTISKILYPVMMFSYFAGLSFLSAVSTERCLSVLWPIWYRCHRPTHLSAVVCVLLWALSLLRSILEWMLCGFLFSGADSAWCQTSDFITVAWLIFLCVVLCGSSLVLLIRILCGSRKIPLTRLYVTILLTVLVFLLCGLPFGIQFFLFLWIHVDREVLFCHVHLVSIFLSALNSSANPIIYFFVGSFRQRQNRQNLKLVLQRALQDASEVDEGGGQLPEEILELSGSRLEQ
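Material: MrgX1-expressing HEK293 cells; input: 15,000 cells per well; doses: test compound given as first of three sequential additions; schedule: overnight plating before 1 h dye loading; technique: Fluo-4 NW calcium-flux fluorescence, kinetic read; evaluation: baseline-normalised fluorescence change ratio, B-scored; control set: plate-wise positive and negative controls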
MrgX1 antag: blocks BAM8-22 activation of human MrgX1 receptor | MRGX1-HEK293 calcium flux, Fluo-4, BAM8-22 antagonism; hits give low values | B-score at 10 µM | 310,000 compounds, 1.3% hits;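 active = calcium-response B-score plate-corrected more than 3 library SD below zero, starting fluorescence within 5 deviations, no agonist response on first addition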;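 note: peak minus trough fluorescence over baseline after final BAM8-22 challenge near maximal dose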
MrgX1 allo act: human MrgX1 positive allosteric modulation, primary screen; MrgX1-HEK293, Fluo-4 calcium flux, FDSS; hits give high values; B-score at 10 µM; 310,000 compounds, 0.63% hits;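 active = plate-corrected calcium response at least 3 library SD above typical, normal starting fluorescence, not activating the receptor alone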;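 note: compound read alongside a low EC10 to EC30 dose of BAM8-22 agonist; peak minus trough fluorescence over baseline measured at the second addition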
Active calls of the source: *; i = inactive; . = no result given.

SMILES	RGS4 block	RGS4 act	MrgX1 ag	MrgX1 antag	MrgX1 allo act
CN=c1scc(-c2cccs2)n1/N=C/c1ccc(O)c(O)c1O	i	i	i	i	14.3*
CC(C)(CO)NC(=O)C12CC3CC(CC(Br)(C3)C1)C2	i	i	i	i	i
Cc1nc(C)n(C(Oc2ccc(Cl)cc2Cl)C(=O)C(C)(C)C)n1 (stereo not given)	i	i	i	i	i
O=C(Nc1nc(SCc2ccc(F)cc2)ns1)c1ccco1	8.22*	i	i	i	i
COc1ccc(N(CC(=O)NCC(C)C)S(=O)(=O)c2ccccc2)cc1	i	i	i	i	i
CCN(/N=C/C=C/c1ccccc1)c1cc(=O)n(C)c(=O)[nH]1	i	i	i	-5.61*	i
COc1ccc(OC)c(/C=C2\N=C(c3ccccc3)OC2=O)c1	i	-7.44*	i	i	i
CC1=C(C(=O)Nc2cc(C(=O)N(C)Cc3ccccc3)ccc2C)SCCO1	i	i	i	i	i
COc1ccc(-c2nn(-c3ccccc3)cc2/C=N/NC(=O)c2cccc(S(=O)(=O)Nc3ccccc3Cl)c2)cc1	i	i	i	-5*	i
CC(C)(C)c1cc(C(=O)NNC(=O)Nc2cccc(Cl)c2)n(Cc2ccccc2)n1	i	i	i	i	i
COc1ccc(-c2csc3ncnc(N4CCN(S(=O)(=O)c5ccc(C)cc5)CC4)c23)cc1	i	-7.51*	i	i	i
CCCCN(C)S(=O)(=O)c1ccc(C(=O)Nc2nnc(-c3cccs3)o2)cc1	i	i	30.9*	i	i
N#CCn1c(CN2CCCC2)nc2ccccc2c1=O	i	i	i	i	i
O=C(CCl)N(c1ccccc1)C1CCCCC1	i	-7.04*	i	i	i
Cc1nn2c3ccccc3n(CCN3CCCCC3)c2nc1=O	i	i	i	-5.97*	i
Cc1ccc(-n2nc(C)c3c(C)c(CCC(=O)Nc4ccc(CN5CCCC5)cc4)c(C)nc32)cc1	i	-7.09*	i	i	i
Cc1ccc2nc(NC(=O)c3cccs3)sc2c1	.	.	i	i	i
Cc1ccc(NC(=O)c2cc3cc(OC(F)(F)F)ccc3[nH]2)cc1	i	i	i	i	i
COc1cccc(-c2cc3c(-n4cccc4)ncnc3o2)c1	i	-7.12*	i	i	i
NS(=O)(=O)c1cc(C(=O)NC2CCSc3ccccc32)ccc1Cl (stereo not given)	i	i	61.6*	i	i
CC(C)CCn1nnnc1CN1CCN(C(=O)c2ccco2)CC1	i	i	i	i	i
CC1CC(N(C(=O)c2ccco2)c2ccccc2)c2ccccc2N1 (stereo not given)	i	i	i	i	6.51*
O=C(Nc1ccccc1Cl)C1(c2ccccc2)CC1(Cl)Cl (stereo not given)	i	-7.03*	i	i	i
O=[N+]([O-])c1ccc(O)c(-c2cc(C(F)(F)F)nc(-c3ccccc3)n2)c1	i	i	i	-5.62*	i
Cc1cc(C)n(-c2ccc(C(F)(F)F)cc2[N+](=O)[O-])n1	i	-9.29*	i	i	i
SMILES	RGS4 block	RGS4 act	MrgX1 ag	MrgX1 antag	MrgX1 allo act
CCN(CC)CCOC(=O)c1ccc(NC(=O)CCCN2C(=O)/C(=C/c3cccs3)SC2=S)cc1	i	-8.34*	i	i	i
CN1[C@@H]2CC(OC(=O)[C@H](CO)c3ccccc3)C[C@H]1[C@@H]1O[C@@H]12 (stereo not given in full)	i	-7.13*	i	i	i
O=C(NC1CC2CCC1C2)c1ccco1 (stereo not given)	i	i	i	i	i
Cc1ccc(/C([O-])=C(/C(=S)NCc2ccco2)[n+]2ccccc2)cc1	4.69*	i	i	i	i
Cc1ccc(S(=O)(=O)c2c(C)cc(C)nc2Oc2cccc(C(F)(F)F)c2)cc1	i	-8.25*	i	i	i
Cc1nc(C)c(-c2csc(Nc3cccc(O)c3)n2)s1	i	i	i	i	i
COc1ccccc1C(=O)C1CCCN(C(=O)CCn2cnnn2)C1 (stereo not given)	i	i	i	i	i
O=[N+]([O-])c1c(Nc2ccccc2O)cc(Cl)c2nonc12	i	i	i	-11.8*	i
COc1ccc(C(=O)c2ccc(Cl)c([N+](=O)[O-])c2)cc1	i	i	i	i	7*
CC(=O)c1cccc(NC(=O)c2ccc(CN3CCc4ccccc4C3)cc2)c1	i	i	i	i	i
COc1cc([C@H]2c3c(cc(OC)c(O)c3OC)C[C@@H](CO)[C@@H]2CO[C@@H]2O[C@H](CO)[C@@H](O)[C@H](O)[C@H]2O)cc(OC)c1O	.	.	i	i	i
O=C(O)c1ccc2c(c1)C(=O)N(CCc1c[nH]c3ccccc13)C2=O	i	i	i	i	i
O=S(=O)(CCSc1ccccn1)c1nc2ccccc2s1	i	i	34.1*	i	i
CCOC(=O)C1=C(C)N(CC(C)C)C(=O)/C1=C\c1ccc(OCC(=O)Nc2ccccc2)cc1	i	-7.1*	i	i	i
Cc1nn(C)c(Oc2cccc(C(F)(F)F)c2)c1C=O	i	i	i	-5.88*	i
Cc1ccc(Nc2nc(N)c([N+](=O)[O-])c(NCCO)n2)cc1	i	i	i	i	8.01*
O=C1COc2ccc(C(=O)COC(=O)c3cc(S(=O)(=O)N4CCOCC4)ccc3F)cc2N1	i	i	i	i	i
CCc1nnc(NC(=O)C2CCCN2C(=O)Nc2ccc(Cl)cc2)s1 (stereo not given)	i	i	i	i	i
O=C1c2ccccc2C(=O)C1c1ccc(Cl)cc1	i	i	i	-6.48*	i
CC(C)(C)c1ccc(-n2ncc3c2CCCC3NC(=O)CCN2CCCCC2=O)cc1 (stereo not given)	i	i	i	i	i
O=C(O)CSc1ncnc2scc(-c3ccccc3)c12	i	i	i	i	i
O=C(CCCN1C(=O)C(c2ccccc2)Oc2cccnc21)NCCc1ccc(Cl)cc1 (stereo not given)	i	i	i	i	i
Cc1ccc(S(=O)(=O)NCc2cccnc2)cc1	i	i	i	i	i
CSc1nc(N2CCOCC2)nc2ccc(C)cc12	i	i	i	i	i
O=C(N/N=C/c1ccc([N+](=O)[O-])o1)C(=O)Nc1ccc(C(=O)O)cc1	i	i	i	i	i
Cc1ccc(S(=O)(=O)NCCC(=O)NC(C)CCc2ccccc2)cc1 (stereo not given)	i	i	i	i	i
